For orientation: pIC50 means −log10 of the IC50, conventionally taken in molar units. A lower pIC50 goes with a large IC50.

pIC50: −log10 of the molar value. Calls of active or inactive are those of the source. The rule behind the calls is not given here.

Test [1] concerns SH-SY5Y. Nature of the test: Cytotoxicity against human SH-SY5Y cells assessed as cell viability at 10 uM after 48 hrs by MTT assay relative to control. Format: functional. As to conditions: for viability at 10 µM: read-out: Activity. In short, it runs like this:
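Single-concentration screen: SH-SY5Y cells given 10 µM compound for 48 h. Viability read by MTT and expressed as % of untreated control. Mean ± SEM of three replicates.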
(Tetrazolium dyes change colour on reduction, which living cells bring about.)

Test [2] concerns SH-SY5Y. Briefly: Cell cycle arrest in human SH-SY5Y cells assessed as accumulation at S phase at 2 times IC50 concentration after 16 hrs by FACS analysis (reference value: 36 +/- 4%). Format: functional. (In general: Flow cytometry measures light scatter and fluorescence of single cells or particles in a stream.)
Test [3] has as its system SH-SY5Y. Briefly: Cell cycle arrest in human SH-SY5Y cells assessed as accumulation at G2/M phase at 2 times IC50 concentration after 16 hrs by FACS analysis (reference value: 15 +/- 4.8%). Type of test: functional.
The test system of test [4] is SH-SY5Y. Briefly: Cell cycle arrest in human SH-SY5Y cells assessed as accumulation at G0/G1 phase at 2 times IC50 concentration after 16 hrs by FACS analysis (reference value: 49 +/- 5.5%). Format: functional.
Test [5] relates to SH-SY5Y. Briefly: Cytotoxicity against human SH-SY5Y cells after 48 hrs by MTT assay. Type of test: functional, cell-based. In short, it runs like this:
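SH-SY5Y neuroblastoma cells treated 48 h across a dose range. Viability/proliferation read by MTT. IC50 taken from dose–response curves, mean ± SEM of at least eight determinations from two separate experiments.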

Test [6] is described as follows: Inhibition of tubulin polymerization.

In the case of `COc1ccc(-n2cc(C(=O)c3cc(OC)c(OC)c(OC)c3)nn2)c(OC)c1`, the result with SH-SY5Y [1] was inactive.

Turning to `COc1ccc(-n2cc(C(=O)c3cc(OC)c(OC)c(OC)c3)nn2)cc1`, the outcome with SH-SY5Y [1] was inactive.

Take `COc1cc(C(=O)c2cn(-c3cc(OC)c(OC)c(OC)c3)nn2)cc(OC)c1OC`: the outcome in the test on SH-SY5Y [1] was inactive.

On to `COc1cc(C(=O)c2cn(-c3ccc4ccccc4c3)nn2)cc(OC)c1OC`, for which the outcome in the test on SH-SY5Y [1] was inactive.

For `COc1ccc(-n2nnnc2C(=O)c2cc(OC)c(OC)c(OC)c2)cc1O`, the figures for the Activity in the test with SH-SY5Y [2], in the test with SH-SY5Y [3] and in the test with SH-SY5Y [4] were 30%, 29% and 41%, respectively. Besides, in the test with SH-SY5Y [1], the viability at 10 µM was found to be 51.6%.

Consider `COc1ccc(-n2cc(C(=O)c3cc(OC)c(OC)c(OC)c3)nn2)cc1F`, for which the outcome in the test with SH-SY5Y [1] was inactive.

Turning to `COc1ccc(C(=O)C#Cc2cc(OC)c(OC)c(OC)c2)cc1`, the values for the Activity with SH-SY5Y [2], with SH-SY5Y [3] and in the test with SH-SY5Y [4] were 18%, 8% and 76%, respectively. The viability at 10 µM with SH-SY5Y [1] stood at 20.4%.

Consider `COc1cc(-n2cc(C(=O)c3cc(OC)c(OC)c(OC)c3)nn2)ccc1O`, for which the outcome with SH-SY5Y [1] was inactive.

For the compound `COc1ccc(-n2cc(C(=O)c3cc(OC)c(OC)c(OC)c3)nn2)cc1O`, the result in the test on SH-SY5Y [1] was inactive.

Consider `COc1cc(C(=O)c2cn(-c3cnc4ccccc4c3)nn2)cc(OC)c1OC`, for which the outcome in the test on SH-SY5Y [1] was inactive.

Take `COc1ccc(-n2cc(C(=O)c3cc(OC)c(OC)c(OC)c3)nn2)cc1OC`: the result in the test on SH-SY5Y [1] was inactive.

On to `COc1ccc(-c2[nH]nnc2C(=O)c2cc(OC)c(OC)c(OC)c2)cc1`, for which the viability at 10 µM in the test on SH-SY5Y [1] was above 70%.

With `COc1ccc(-n2cc(C(=O)c3cc(OC)c(OC)c(OC)c3)nn2)cc1[N+](=O)[O-]`, the outcome in the test with SH-SY5Y [1] was inactive.

Take `COc1ccc(/C=C/C(=O)c2cc(OC)c(OC)c(OC)c2)cc1O`: the Activity is 48% in the test on SH-SY5Y [2], 30% in the test on SH-SY5Y [3] and 23% with SH-SY5Y [4]. Further, the viability at 10 µM in the test on SH-SY5Y [1] stood at 17%. Moreover, the pIC50 in the test on SH-SY5Y [5] was 7.30; in test [6], 6.00.

For the compound `COc1cc(C(=O)c2cn(-c3ccc4c(c3)OCO4)nn2)cc(OC)c1OC`, the outcome in the test with SH-SY5Y [1] was inactive.

As to `COc1cc(OC(F)(F)F)cc(-n2cc(C(=O)c3cc(OC)c(OC)c(OC)c3)nn2)c1`, the result in the test on SH-SY5Y [1] was inactive.

Take `COc1cccc(-n2cc(C(=O)c3cc(OC)c(OC)c(OC)c3)nn2)c1O`: the outcome with SH-SY5Y [1] was inactive.

As to `COc1ccc(C(=O)c2nn[nH]c2-c2cc(OC)c(OC)c(OC)c2)cc1`, the viability at 10 µM in the test with SH-SY5Y [1] was above 70%.

As to `COc1cccc(-n2cc(C(=O)c3cc(OC)c(OC)c(OC)c3)nn2)c1`, the result in the test with SH-SY5Y [1] was inactive.

As to `COc1cc(C(=O)c2cn(-c3cccc4ccccc34)nn2)cc(OC)c1OC`, in the test on SH-SY5Y [1], the outcome was inactive.

With `COc1ccccc1-n1cc(C(=O)c2cc(OC)c(OC)c(OC)c2)nn1`, the result in the test on SH-SY5Y [1] was inactive.

`COc1ccc(/C=C(\C)C(=O)c2cc(OC)c(OC)c(OC)c2)cc1O`: the pIC50 is 9.68 in the test with SH-SY5Y [5] and 5.74 in test [6].

Consider `COc1ccc(C#CC(=O)c2cc(OC)c(OC)c(OC)c2)cc1`, for which the Activity in the test with SH-SY5Y [2] is reported as 16%; in the test with SH-SY5Y [3], 6%; in the test on SH-SY5Y [4], 79%. Further, in the test with SH-SY5Y [1], the viability at 10 µM is 27.7%.

`COc1cc(OC)cc(-n2cc(C(=O)c3cc(OC)c(OC)c(OC)c3)nn2)c1`: in the test on SH-SY5Y [1], the result was inactive.

With `COc1cc(C(=O)c2cn(-c3ccc(OC(F)(F)F)cc3)nn2)cc(OC)c1OC`, in the test on SH-SY5Y [1], the result was inactive.

These data come from ChEMBL document CHEMBL1641433, “Replacement of the double bond of antitubulin chalcones with triazoles and tetrazoles: Synthesis and biological evaluation” (Bioorg Med Chem Lett, 2011).
